# Autophagy mod: modulators of autophagy; MEF GFP-LC3 puncta imaging; test concentration mostly 10 µM; calls only at 10 µM (by protocol); 190,000 tested, 0.98% active;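 active means percentage of spot-positive cells more than 3 SD above its plate mean, without a fluorescence outlier flag or 80% toxicity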;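 further: spot-positive cell cutoff set from DMSO-treated cells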
# HCT116 bCat-KO: beta-catenin-lacking colon tumor cell growth suppression | 140,000 tested, 1.5% active | HCT116 beta-catenin knockout viability, CellTiter-Glo, 60 h; stronger effect = lower value | AID 818 | viability, % at 10 µM;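 active means viability at or under a set limit, the compound median less 4 SD, cut at about 6% in these data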;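 further: 0% = Hyamine 1622 control at 20 µM and 100% = untreated cell control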
# HCT116 PTEN-null: suppresses growth of cells with PTEN deletion | HCT116 PTEN-null viability, CellTiter-Glo, 60 h; stronger effect = lower value | viability, % at 10 µM | 140,000 tested, 1.2% active;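 active means viability at or below a set limit, 4 SD under the median of all tested compounds, cut at about 3.7% in these data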;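 further: PTEN knockout HCT116 line with beta catenin targeted HCT116 as companion control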
# Dynein cargo inh: dynein cargo transport inhibition; 3617.4 mouse cells, GR-EGFP nuclear translocation imaging; test concentration mostly 20 µM; stimulated with dexamethasone, 1 µM; stronger effect = lower value; z-score, hits read low; 220,000 tested, 0.47% active; AID 1381;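 active means plate z-score of nuclear minus cytoplasmic receptor signal below a set negative limit, without overly bright fluorescence or cell loss, cut at about -3.5 in these data, passing the limit was not always enough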;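 further: z-score of nuclear minus cytoplasmic ring GR-EGFP intensity difference per well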
#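 medium = tetracycline-free induction medium containing charcoal-stripped FBS | probe or stimulus = dexamethasone, 1.0 µM final | timing = 48 h induction, then 1 h compound, then 30 min agonist, 37 °C | detection = automated 10x imaging of fixed Hoechst-stained cells | read-out basis = nuclear versus cytoplasmic GR-EGFP signal, averaged per well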
# Lmaj promast: inhibitors of Leishmania major promastigote growth. Leishmania major promastigotes, resazurin fluorescence viability. inhibition, % at 10 µM. 200,000 tested, 9% active; in the data active means inhibition above about 50%;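 further: promastigotes grown with compound for 44 hours at 28 °C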
# * hit, by the source's call; i = inactive; x = not tested or not shown; + = active, no number. The list is not random: actives were taken first. Their share in the collection is about 9.2%.
SMILES,Autophagy mod,HCT116 bCat-KO,HCT116 PTEN-null,Dynein cargo inh,Lmaj promast
Oc1c(C(c2ccc(Cl)cc2)N2CCCC2)cc(Cl)c2cccnc12 (stereo not drawn),i,x,x,-0.54,96*
CCOC(=O)c1cnc2c(OC)cccc2c1N1CCN(c2ccccc2OC)CC1,i,69,56,0.92,63*
O=C(/C=C/c1ccccc1)NNC1=NS(=O)(=O)c2ccccc21,i,x,x,0.8,-8
COc1ccc(N=C2C(=Nc3ccc(OC)cc3)N(c3ccc(OC)cc3)C(=S)N2c2ccccc2)cc1,i,94,98,0.12,19
Cc1onc(-c2c(F)cccc2Cl)c1C(=O)O/N=C(\N)c1ccc([N+](=O)[O-])o1,x,x,x,-0.47,x
CCOC(=O)N1CCC(N2CCN(S(=O)(=O)CC)CC2)CC1,i,106,99,-0.36,94*
CC(C)(C)/C(Cn1cncn1)=N\OC(=O)Nc1ccc(Cl)cc1,i,105,107,-0.35,85*
COc1ccc(NC(C)C(=O)Nc2ccc(C#N)cc2)cc1Cl (stereo not drawn),i,83,70,-0.8,6
CCOC(=O)C1CCCN(C2CCN(Cc3nc(Cc4ccccc4)no3)CC2)C1 (stereo not drawn),i,x,x,-0.056,8
Cc1ccc(Cl)cc1N1CCN(C(c2cccnc2)c2nnnn2C2CCCCC2)CC1 (stereo not drawn),i,75,68,0.017,99*
Nc1nccc(-c2ccc(-n3cnc4ccccc43)cc2)n1,i,x,x,0.82,7
CCOC(=O)C1=C(O)/C(=C\c2sccc2C)N=C1C,i,95,103,-0.66,34
COc1ccc(-c2cc(=O)n(CCC#N)[nH]2)cc1,i,85,96,0.06,96*
CC(=O)Oc1cc2c(C(=O)NCCCN3CCOCC3)c(C)oc2c2ccccc12,x,0.9*,1.4*,-0.059,52*
C=CCn1c(-c2ccc(OC)cc2)csc1=Nc1c(C)n(C)n(-c2ccccc2)c1=O,i,80,78,0.088,93*
COc1ccc(CCNCC(O)COc2cccc(Br)c2)cc1 (stereo not drawn),i,x,x,0.4,52*
CCOc1ccc(C(=O)/C=C/c2cn(CN3CCN(C)CC3)c3ccccc23)cc1,i,108,93,-0.033,1
Cc1cc(C(=O)OCC(=O)N2CC(C)OC(C)C2)ccc1[N+](=O)[O-] (stereo not drawn),i,x,x,0.16,-8
N#CCCN(C(=O)CSc1nc(-c2ccccc2)cn1N)c1ccc(F)cc1,i,105,94,0.99,7
CCOc1ccc(-c2nc(-c3cccnc3)no2)cc1OCC,i,97,104,0.2,81*
OCCC1CN(Cc2nc3c(s2)CCCC3)CCN1Cc1ccccc1 (stereo not drawn),x,x,x,-1.1,x
CC(C)(C)NC(=O)c1cccc(NC(=O)CSc2ccc(Cl)cc2)c1,i,85,81,-0.71,91*
Cc1ccc(N=CC2=C(O)CC(c3ccc(Cl)cc3)CC2=O)cc1 (stereo not drawn),i,61,60,-0.68,-14
CCc1cccc(OCCCCNCCCOC)c1,i,95,93,-0.97,99*
Cc1ccc(OCCNc2cc(N3CCN(CCO)CC3)ccc2[N+](=O)[O-])cc1C,i,23,26,-0.13,35
SMILES,Autophagy mod,HCT116 bCat-KO,HCT116 PTEN-null,Dynein cargo inh,Lmaj promast
O=C(COC(=O)c1cccnc1Nc1cccc(C(F)(F)F)c1)NC1CCS(=O)(=O)C1 (stereo not drawn),i,66,65,0.046,-5
CCN(CCCNC(=O)CC(C(=O)N1CCc2ccccc21)n1ccnc1)c1ccccc1 (stereo not drawn),i,85,89,0.62,100*
Cc1ccc(C)c(SCC(=O)Nc2ccc(S(=O)(=O)Nc3ncccn3)cc2)c1,x,x,x,2,x
O=C(NCCCN1CCCC1=O)c1cc(-c2cccnc2)nc2ccc(Cl)cc12,i,x,x,-0.41,6
O=C(COC(=O)c1ccccc1OCC(=O)Nc1ccc(Br)cc1)Nc1ccccc1,i,68,63,0.21,65*
CC(C)(C)c1ccc(CN2N=Nc3ccccc3S2(=O)=O)cc1,i,73,71,-2.6,101*
CCC(C)[C@@H](C(=O)Nc1ccc2c(c1)OCO2)N1Cc2ccccc2C1=O (stereo partly drawn),i,83,84,-0.38,61*
Cc1ccc2nc(/C(C#N)=C\c3ccc([N+](=O)[O-])o3)[nH]c2c1,+,1.9*,1.5*,14,100*
COc1ccc(C(=O)Nc2c(C)csc2C(=O)O)cc1,i,x,x,-0.83,-10
O=C(NCc1ccco1)C(c1ccco1)N(C(=O)Cn1nnc2ccccc21)c1ccc2c(c1)CCC2 (stereo not drawn),i,x,x,-1.1,91*
O=c1c2c3c(sc2nc2n1CCC2)CCC3,i,106,101,0.26,0
O=C(c1cc2nc(-c3ccc(F)cc3)cc(C(F)(F)F)n2n1)N1CCCCC1c1cccnc1 (stereo not drawn),i,x,x,-0.75,96*
COc1cccc(NC(=O)CN(C)C(C)C(=O)Nc2ccc(S(=O)(=O)N3CCCC3)cc2)c1 (stereo not drawn),i,x,x,0.19,2
Cc1ccc(C(c2nnnn2CC2CCCO2)N2CCN(c3cccc(C)c3C)CC2)cc1 (stereo not drawn),i,65,66,-0.5,59*
COC(=O)c1cc2ccsc2n1Cc1nc(-c2ccc(Cl)cc2)oc1C,i,73,77,-0.29,99*
Cn1c(=O)[nH]c(=O)c2c1nc1n2CCN1Cc1ccccc1,i,104,90,0.091,2
Cc1ccc(C)c(NS(=O)(=O)c2cc(C(=O)Nc3ccccc3-c3ccccc3)ccc2C)c1,i,46,35,-0.14,26
C/C(=N\N1CCN(c2ccccc2)CC1)c1ccncc1,i,x,x,-0.42,-5
CN(C)CCOc1ncnc2c1oc1ccccc12,i,106,105,-0.8,10
Cc1cc(NC(=O)CN2C(=O)NC(C)(c3ccc(Cl)cc3)C2=O)no1 (stereo not drawn),i,x,x,-0.44,2
COc1ccccc1N1CCc2c(C)nc3c(OC)cccc3c21,i,26,28,x,89*
COc1cccc(-c2nnc3n2N=C(C(C)(C)C)CS3)c1,i,5.5*,4,-1.2,5
CC(=O)Nc1ccc(NC(=O)c2ccccc2Sc2ccc([N+](=O)[O-])cc2Cl)cc1,i,72,67,1.4,94*
COc1cc(Cl)ccc1NC(=S)N(CCCN1CCOCC1)Cc1cn(C)c2ccccc12,i,65,54,-0.064,89*
O=C(N=NC(=O)c1ccco1)c1ccc2c(O)n(N3C(=O)c4ccccc4C3=O)c(O)c2c1,i,93,93,-0.56,-8
SMILES,Autophagy mod,HCT116 bCat-KO,HCT116 PTEN-null,Dynein cargo inh,Lmaj promast
CN1CCCN(Cc2nc(-c3cccc(C(F)(F)F)c3)no2)CC1,i,x,x,0.79,99*
COc1ccccc1N(CC(=O)NC1CCCC1)C(=O)c1oc(C(C)(C)C)cc1C,i,x,x,-0.57,62*
CCOc1ccc(C(=O)c2cc([N+](=O)[O-])ccc2Cl)cc1,i,71,68,0.41,42
O=C(Oc1ccccc1)c1cccc2cccnc12,i,3.3*,1.7*,0.24,94*
CCOC(=O)c1cc(CC)sc1NC(=O)c1cc([N+](=O)[O-])ccc1N1CCOCC1,+,16,17,-1.1,22
CCOC(=O)c1ccc(NC(=O)COC)cc1,i,93,86,-0.55,-9
Cc1nn(-c2ccccc2)c2[nH]c(=O)c(CNCc3ccc4c(c3)OCO4)cc12,i,82,89,0.65,12
